ChEMBL document CHEMBL1955822, “Camptothecin (CPT) directly binds to human heterogeneous nuclear ribonucleoprotein A1 (hnRNP A1) and inhibits the hnRNP A1/topoisomerase I interaction” (Bioorg Med Chem, 2011)
The source made the active and inactive calls. No cut-off for these calls is given here.

How the values were obtained:
[1] = system: Drosophila melanogaster; assay: Growth inhibition of Drosophila melanogaster expressing Hrb87F mutant KG02089 assessed as reduction in eclosion rate at 25 uM after 15 days; type: functional, organism-based
Outline: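 Eggs of Hrb87F KG02089 mutant and CantonS wild-type immersed in 25 µM drug or DMSO in 4% EtOH/5% DMSO vehicle. Adults emerging within 15 days counted. Rate = N(mutant)/N(WT) × 100%. Means ± S.E. of three independent experiments.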

[2] = biological target: T1, Heterogeneous nuclear ribonucleoprotein A1 (Homo sapiens, UniProt P09651); assay: Binding affinity to human hnRNP A1 expressed in HeLa cells after 16 hrs by avidin-agarose bead pull down assay; type: cell-based
T1 sequence (P09651 whole entry): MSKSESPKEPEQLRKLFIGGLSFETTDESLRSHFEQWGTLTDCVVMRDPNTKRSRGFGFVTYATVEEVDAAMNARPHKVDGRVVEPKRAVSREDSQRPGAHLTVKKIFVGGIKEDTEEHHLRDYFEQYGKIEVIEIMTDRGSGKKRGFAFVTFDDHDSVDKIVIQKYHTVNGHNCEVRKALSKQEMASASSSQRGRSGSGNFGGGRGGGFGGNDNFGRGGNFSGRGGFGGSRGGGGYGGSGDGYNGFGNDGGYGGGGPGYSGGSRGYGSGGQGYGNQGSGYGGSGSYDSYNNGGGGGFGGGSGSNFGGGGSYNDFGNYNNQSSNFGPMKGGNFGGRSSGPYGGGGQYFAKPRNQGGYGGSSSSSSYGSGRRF
Outline: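 HeLa cells grown in DMEM/10% FCS, 37 °C, 5% CO2; 10^7 cells lysed 1 min in Tris pH 8.0/NaCl/EDTA/0.5% Triton-X; supernatant precleared on avidin-agarose, then 16 h at 4 °C with biotinylated CPT probe (1 mM stock, 1:10 into lysate) or DMSO; avidin-agarose capture 1 h at 4 °C, PBS washes, SDS-PAGE, anti-hnRNP A1 western blot with chemiluminescence.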

[3] = biological target: T1, Heterogeneous nuclear ribonucleoprotein A1; assay: Binding affinity to recombinant GST-tagged human hnRNP A1 expressed in Escherichia coli after 16 hrs by avidin-agarose bead pull down assay
Outline: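 Lysate of E. coli expressing hnRNP A1-GST made by sonication in Tris pH 8.0/150 mM NaCl/EDTA/PMSF. Precleared on avidin-agarose, then mixed with biotinylated CPT probe (1 mM stock, 1:10) or DMSO for 16 h at 4 °C. Bound material captured 1 h on avidin-agarose, washed five times in PBS, run on 15% SDS-PAGE and immunoblotted for hnRNP A1.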

[4] = biological target: T1, Heterogeneous nuclear ribonucleoprotein A1; assay: Inhibition of recombinant GST-tagged human hnRNP A1/his-tagged top1 cap region interaction expressed in Escherichia coli by SPR biosensor analysis
Outline: (§1)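 Biacore SPR, CM5 chip with His-tagged top I cap region (215–433) amine-coupled at pH 5, about 10,000 RU. hnRNP A1-GST injected at various concentrations with or without CPT in HBS-EP/5% DMSO, 20 µl/min, 25 °C. Data analysed by Langmuir and Lineweaver-Burk plots under a non-competitive inhibition model.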

[5] = system: Drosophila melanogaster; assay: Growth inhibition of Drosophila melanogaster expressing Hrb87F mutant BG02743 assessed as reduction in eclosion rate after 15 days; type: functional, organism-based
Outline: (§2)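 Drosophila eggs from 20 adults (laid over 24 h) immersed in 250 µl CPT at 0, 5, 12.5, 25 or 50 µM in 4% EtOH/5% DMSO. Adults emerging within 15 days counted. Eclosion rate = N(µM)/N(0 µM) × 100%, compared with wild-type CantonS. Means ± S.E. of three independent experiments.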

[6] = system: Drosophila melanogaster; assay: Growth inhibition of 7 day-old Drosophila melanogaster pupa expressing Hrb87F mutant KG02089 at 25 to 50 uM after 15 days; type: functional, organism-based
Outline: (§3)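 Drosophila eggs from 20 adults (laid over 24 h) immersed in 250 µl CPT at 0, 5, 12.5, 25 or 50 µM in 4% EtOH/5% DMSO. Development and pupal phenotype followed at 5, 7 and 14 days after dosing. Wild-type CantonS served as reference.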

[7] = biological target: T1, Heterogeneous nuclear ribonucleoprotein A1; assay: Inhibition of recombinant GST-tagged human hnRNP A1/his-tagged top1 cap region interaction expressed in expressed in Escherichia coli assessed as pBR322 DNA relaxation after 30 mins by agarose gel electrophoresis
Outline: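 Calf thymus topoisomerase I (2 U) incubated with 1 µg supercoiled pBR322 in Tris pH 8/KCl/MgCl2/DTT/spermidine/BSA, with or without 100 µM CPT or 0.5 µM hnRNP A1-GST, for 30 min at 37 °C. Reaction stopped with SDS at 75 °C, then proteinase K digestion. Products run on 1% agarose gel and stained with EtBr.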

[8] = biological target: T1, Heterogeneous nuclear ribonucleoprotein A1; assay: Binding affinity to recombinant GST-tagged human hnRNP A1 expressed in Escherichia coli using QCM biosensor by Scatchard plot analysis
Outline: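 Quartz crystal microbalance with GST-affinity-purified hnRNP A1-GST immobilised on gold electrode; cuvette of PBS–10% DMSO at 25 °C; CPT injected at final 12.5–250 nM; frequency change monitored; Langmuir and Scatchard plots; means ± S.E. of three independent experiments.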

[9] = biological target: T1, Heterogeneous nuclear ribonucleoprotein A1; assay: Noncompetitive inhibition of recombinant GST-tagged human hnRNP A1 binding to recombinant His-tagged top1 cap region by SPR biosensor analysis; outline: as §1
[10] = system: Drosophila melanogaster; assay: Growth inhibition of 7 day-old Drosophila melanogaster pupa expressing Hrb87F mutant BG02743 at 25 to 50 uM after 15 days; type: functional, organism-based; outline: as §3
[11] = system: Drosophila melanogaster; assay: Growth inhibition of Drosophila melanogaster expressing Hrb87F mutant KG02089 assessed as reduction in eclosion rate after 15 days; type: functional, organism-based; outline: as §2

CC(=O)O[C@H]1C(=O)[C@@]2(C)[C@H]([C@H](OC(=O)c3ccccc3)[C@]3(O)C[C@H](OC(=O)[C@H](O)[C@@H](NC(=O)c4ccccc4)c4ccccc4)C(C)=C1C3(C)C)[C@]1(OC(C)=O)CO[C@@H]1C[C@@H]2O
growth inhibition (GI) [1]: inactive

CC[C@@]1(OC(=O)CCCCCNC(=O)CCCC[C@@H]2SC[C@@H]3NC(=O)N[C@@H]32)C(=O)OCc2c1cc1n(c2=O)Cc2cc3ccccc3nc2-1
Activity [2]: Active
Activity [3]: Active

CCc1c2c(nc3ccc(OC(=O)N4CCC(N5CCCCC5)CC4)cc13)-c1cc3c(c(=O)n1C2)COC(=O)[C@]3(O)CC
growth inhibition (GI) [1]: inactive

COc1cccc2c1C(=O)c1c(O)c3c(c(O)c1C2=O)C[C@@](O)(C(=O)CO)C[C@@H]3O[C@H]1C[C@H](N)[C@H](O)[C@H](C)O1
growth inhibition (GI) [1]: inactive

CC[C@@]1(O)C(=O)OCc2c1cc1n(c2=O)Cc2cc3ccccc3nc2-1 [CAMPTOTHECIN]
inhibition [4]: Active
growth inhibition (GI) [5]: Dose-dependent effect
growth inhibition (GI) [6]: Active
inhibition [7]: Active
Bmax [8]: 67 pg/mm2
Kd [8]: 82.7 nM
inhibition [9]: Active
growth inhibition (GI) [10]: Active
growth inhibition (GI) [11]: Dose-dependent effect

BLEOMYCIN
growth inhibition (GI) [1]: inactive
